Laboratory results as given in PMC11622326 (Diabetes, obesity & metabolism, 2024).

Key:
[1] = Acute intravenous dosing plasma PK in mice; assay type: in vivo, mouse; conditions: IV 5 mg/kg
In short: (§1)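 Male C57BL/6 mice (~8 weeks) fasted ~12 h before dosing; food returned 4 h post-dose. Single dose at 5 mg/kg IV (n=3) or 30 mg/kg PO (n=3). Saphenous cross-sampling at 0.0833 h (IV only), 0.25, 0.5, 1, 2, 4, 8, 12 h (PO only) and 24 h. K2EDTA plasma stored at −70°C, then LC-MS/MS. Mean ± SD.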

DIO mice [2] = assay: Non-fasted; assay type: in vivo, mouse
In short: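 HFD-fed obese male C57BL/6 mice (n=8/group) received saline, 10 or 32 mg/kg/day SC once daily. Tail blood was taken noon–1 PM without fasting on days −7, 0, 7, 14, 21 and 28. Glucose read by test strip; plasma insulin by ELISA. Change expressed from Day 0 baseline.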

1-MNA = assay: Terminal liver 1-MNA level in DIO mice; assay type: in vivo, mouse; conditions: high-dose 32 mg/kg/day SC, ~1–2 h post-dosing on Day 30
In short: (§2)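 On day 30, obese HFD mice were dosed (saline, 10 or 32 mg/kg/day SC) 1 h before euthanasia, fasted 4 h, and killed by CO2. Left liver lobe cut into ~30 mg sections, flash-frozen, and assayed by LC-MS/MS for test compound and 1-MNA. Quantitation limit 1 ng/mL.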

[3] = biological target: T1, monoamine oxidase-A (MAO-A) (Homo sapiens, UniProt P21397); assay: Cerep panel: MAO-A inhibition; assay type: biochemical; conditions: 10 μM
T1 sequence (P21397 1-527): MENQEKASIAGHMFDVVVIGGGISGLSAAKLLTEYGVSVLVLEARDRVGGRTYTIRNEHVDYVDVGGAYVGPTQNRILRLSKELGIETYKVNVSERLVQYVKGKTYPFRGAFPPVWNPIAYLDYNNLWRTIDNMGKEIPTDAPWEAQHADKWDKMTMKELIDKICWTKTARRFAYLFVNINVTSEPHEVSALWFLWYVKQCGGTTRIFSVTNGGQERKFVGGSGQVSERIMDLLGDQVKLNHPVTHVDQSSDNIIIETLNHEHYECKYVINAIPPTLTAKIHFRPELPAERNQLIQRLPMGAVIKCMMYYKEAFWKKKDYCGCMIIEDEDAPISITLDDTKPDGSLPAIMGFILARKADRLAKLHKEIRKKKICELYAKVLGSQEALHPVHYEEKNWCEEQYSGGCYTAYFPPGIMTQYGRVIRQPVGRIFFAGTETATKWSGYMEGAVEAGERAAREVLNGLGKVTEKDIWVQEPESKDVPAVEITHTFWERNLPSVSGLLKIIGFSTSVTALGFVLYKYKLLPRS

DIO mice [4] = assay: Efficacy of 5A1MQ in DIO mice: body weight, whole-body composition, food intake; assay type: in vivo, mouse; conditions: for absolute fat mass gain: by study termination, control 4.7 g
In short: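 Male C57BL/6 mice (~18 weeks) kept on HFD for ≥12 weeks, singly housed, stabilised at ~40–50 g. After handling and 3 days of sham saline SC injections, randomised by baseline body composition (n=8/group). Saline, 10 or 32 mg/kg/day SC once daily at 4–5 PM for 30 days. Weight and food intake measured twice weekly; EchoMRI on days −1, 8, 15, 23, 29. Two-way repeated-measures ANOVA with FDR correction; ANCOVA with body weight covariate; mean ± SEM.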

DIO mice [5] = assay: Oral glucose tolerance test; assay type: in vivo, mouse; conditions: Day 21, high-dose 32 mg/kg/day SC vs control and low-dose
In short: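 Performed on day 21 in obese HFD mice dosed daily SC (saline, 10 or 32 mg/kg/day). After fed-state bleed, mice fasted 4 h, receiving their treatment at 3 h of fasting. One hour post-dose, 2 g/kg oral glucose bolus. Blood glucose at 0, 15, 30, 60 and 120 min; plasma insulin at 0 and 15 min.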

DIO mice [6] = assay: Terminal serum chemistry and complete blood count in DIO mice; assay type: in vivo, mouse
In short: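 Day-30 cardiac-puncture blood (~700 μL) from obese HFD mice given saline, 10 or 32 mg/kg/day SC daily. Mice were dosed 1 h before CO2 euthanasia after a 4 h fast. 300 μL used for complete blood count; 150 μL for serum chemistry (TG, ALT, AST, ketones, CK, LDH, lipids). Some endpoints analysed by Kruskal-Wallis test.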

mouse NNMT = biological target: T2, mouse NNMT (Mus musculus, UniProt O55239); assay: In vitro biochemical assay against mouse NNMT enzyme
T2 sequence (O55239 1-264): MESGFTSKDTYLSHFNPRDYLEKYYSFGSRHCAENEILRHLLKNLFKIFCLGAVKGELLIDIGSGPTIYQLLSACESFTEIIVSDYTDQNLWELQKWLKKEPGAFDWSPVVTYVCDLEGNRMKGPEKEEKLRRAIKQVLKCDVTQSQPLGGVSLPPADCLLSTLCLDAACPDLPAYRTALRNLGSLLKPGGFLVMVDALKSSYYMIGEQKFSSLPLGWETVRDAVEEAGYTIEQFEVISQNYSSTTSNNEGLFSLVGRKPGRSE

[7] = Solubility in aqueous and simulated gastric fluids; assay type: physicochemical
[8] = Terminal liver 5A1MQ concentration in DIO mice; assay type: in vivo, mouse; conditions: high-dose 32 mg/kg/day SC, ~1–2 h post-dosing on Day 30
In short: as §2

[9] = Acute oral dosing plasma PK in mice; assay type: in vivo, mouse
In short: as §1

[10] = Acute and repeat SC dosing plasma PK in mice; assay type: in vivo, mouse; conditions: for Cmax: plasma
In short: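 Male C57BL/6 mice (18–20 weeks), non-fasted, on certified chow, group-housed. Acute arm (n=6): single 25 mg/kg SC. Repeat arm (n=12): 25 mg/kg SC once daily for 5 days. Plasma stored at −70°C and assayed by LC-MS/MS. Mean ± SD.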

[11] = Metabolic stability in cryopreserved mouse hepatocytes; assay type: in vitro ADME
[12] = Mouse plasma protein binding; assay type: in vitro ADME
DIO mice [13] = assay: Terminal liver weight, histopathology, F4/80 and liver triglycerides in DIO mice; assay type: in vivo, mouse
In short: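 Terminal day-30 livers from obese HFD mice treated daily SC (saline, 10 or 32 mg/kg/day; dosed 1 h pre-sacrifice, 4 h fast). Whole liver weighed. Left-lobe sections flash-frozen for triglyceride assay or formalin-fixed, paraffin-embedded for H&E and F4/80 IHC. Outputs: steatosis, inflammation, ballooning and NAS scores; hepatocyte count; cross-sectional area; F4/80-stained area by image analysis.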

[14] = tested on: Cerep panel of major receptors, enzymes, and uptake transporter proteins; assay: Cerep off-target panel; conditions: 10 μM
[15] = Tissue distribution of 5A1MQ after repeat SC dosing in mice; assay type: in vivo, mouse
In short: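 Male C57BL/6 mice (18–20 weeks) given 25 mg/kg SC once daily for 5 days. On day 5, subsets (n=3/timepoint) bled by cardiac puncture at 1, 4 and 8 h post-dose. Epididymal white fat, liver and quadriceps collected terminally and stored at −70°C. Plasma and tissue levels measured by LC-MS/MS; tissue-to-plasma ratios derived.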

[16] = statistically significant only at the low dose (p<0.05 vs control)
[17] = SC 25 mg/kg once-daily for 5 days
[18] = SC 25 mg/kg single (acute) dose
[19] = SC 25 mg/kg once-daily x5, 1 h post-dose
[20] = SC 25 mg/kg once-daily x5, 8 h post-dose

plasma clearance [1]: 101 mL/min/kg
terminal half-life [1]: 6.3 h
steady-state volume of distribution ([1]; estimated): 39 L/kg
AUC0-∞ ([1]; plasma): 825 ng·h/mL
Cmax ([1]; plasma): 2,009 ng/mL
inhibition of monoamine oxidase-A (MAO-A) [3]: 67.4%
mouse NNMT IC50 (mouse NNMT): 0.078 µg/mL
solubility ([7]; phosphate buffered saline): > 100 mg/mL
solubility ([7]; simulated gastric fluids): > 10 mg/mL
liver concentration of 5A1MQ [8]: 28.5 ng/g
Tmax ([9]; PO 30 mg/kg): 4 h
estimated terminal half-life ([9]; PO 30 mg/kg): 14.8 h
oral bioavailability ([9]; PO 30 mg/kg vs IV 5 mg/kg): 3.5%
AUC0-∞ ([9]; PO 30 mg/kg, plasma): 224 ng·h/mL
Cmax ([9]; PO 30 mg/kg, plasma): 14.5 ng/mL
Plasma AUC0-∞ [10, 17]: 4,687 ng*h/mL
Tmax [10, 17]: ~ 15 minutes
estimated terminal half-life (T1/2) [10, 17]: 12.8 h
Cmax [10, 17]: 5,130 ng/mL
Plasma AUC0-∞ [10, 18]: 7,031 ng*h/mL
estimated terminal half-life (T1/2) [10, 18]: 13.3 h
Tmax ([10]; SC 25 mg/kg single dose): ~ 15 minutes
Cmax ([10]; SC 25 mg/kg single dose): 7,010 ng/mL
clearance [11]: 57.9 mL/min/kg
half-life (T1/2) [11]: < 7 min
mouse plasma protein binding (Fb) [12]: 7%
activity against Cerep panel targets (all except MAO-A) [14]: no significant activity
EWAT-to-plasma ratio [15, 19]: 1.4
liver-to-plasma ratio [15, 19]: 0.09
mean total exposure level in liver [15, 19]: 83 ng/ng
muscle-to-plasma ratio [15, 19]: 2.2
EWAT-to-plasma ratio [15, 20]: 31.1
liver-to-plasma ratio [15, 20]: 1.4
muscle-to-plasma ratio [15, 20]: 17.0
Structure (SMILES): C[n+]1cccc2c(N)cccc21 [5A1MQ, 5-amino-1-methylquinolium]
weekly fed-state blood glucose (DIO mice [2]; 10 and 32 mg/kg/day SC): did not alter
fed-state plasma insulin decrease from baseline (Day 0) to Day 28 (DIO mice [2]; high-dose 32 mg/kg/day SC, control increased by 112%): 9%
fed-state plasma insulin increase from baseline (Day 0) to Day 28 (DIO mice [2]; low-dose 10 mg/kg/day SC, control increased by 112%): 46%
mean reduction in 1-MNA level in the liver relative to controls (1-MNA): 39%
longitudinal lean mass (DIO mice [4]; 10 and 32 mg/kg/day SC): no significant main treatment effect
food intake (DIO mice [4]; 10 and 32 mg/kg/day SC, treatment effect): no main effect
absolute fat mass gain (DIO mice [4]; high-dose 32 mg/kg/day SC): 1.3 g
absolute fat mass gain (DIO mice [4]; low-dose 10 mg/kg/day SC): 4.7 g
OGTT circulating glucose levels at 15- and 30-min post-bolus glucose (DIO mice [5]): significantly decreased
OGTT plasma insulin at 15 min post-glucose loading (DIO mice [5]; p<0.0001): suppressed
decrease in monocytes vs control (DIO mice [6]; high-dose 32 mg/kg/day SC, p<0.001): 50%
decrease in lymphocytes vs control (DIO mice [6]; high-dose 32 mg/kg/day SC, p<0.05): 31%
serum ketone body levels (DIO mice [6]; p<0.0001 high dose vs control): dose-dependently decreased
serum ALT (DIO mice [6]; p<0.001 high-dose vs control): dose-related decreases
serum TG levels (DIO mice [6]; p<0.01 high-dose vs control): significantly lower
serum AST (DIO mice [6]; p<0.01 low-dose vs control): dose-related decreases
total white blood cell count (DIO mice [6]; p<0.05 high-dose vs control): significantly reduced
serum CK (DIO mice [6]; [16]): significantly lowered
serum LDH (DIO mice [6]; [16]): significantly lowered
hepatocyte cell count (DIO mice [13]; 10 and 32 mg/kg/day SC, p<0.0001): significant main effects of treatment
NAFLD activity score (NAS) (DIO mice [13]; 10 and 32 mg/kg/day SC, p<0.0001 high dose vs control): dose-dependent improvement
whole-liver cross-sectional area (DIO mice [13]; 10 and 32 mg/kg/day SC, p=0.0015): significant main effects of treatment
liver TG levels (DIO mice [13]; 10 and 32 mg/kg/day SC, p=0.0169): significantly reduced
liver F4/80 signal (macrophage marker) (DIO mice [13]; high-dose 32 mg/kg/day SC vs control, p<0.05): significantly lowered
terminal liver weight (DIO mice [13]; high-dose 32 mg/kg/day SC, control average 2.1 g): 1.4 g
reduction in microvesicular steatosis compared to controls (DIO mice [13]; high-dose 32 mg/kg/day SC, p<0.01): 73%
liver lobular inflammation (DIO mice [13]; p<0.01 high dose vs control): significantly reduced
hepatocellular ballooning (DIO mice [13]; p<0.05 high dose vs control): significantly reduced
